Consider 48 compounds from ChEMBL document CHEMBL1126624, “Design, synthesis, and pharmacology of 3-substituted sodium azulene-1-sulfonates and related compounds: non-prostanoid thromboxane A2 receptor antagonists” (J Med Chem, 1993).

A word on the IC50: it is the midpoint of a concentration-inhibition curve. A higher IC50 goes with weaker potency.

The species entered for test [1] is Rattus norvegicus. The test is described as follows: Inhibition of U-46619 (3x10E-8 M) induced contraction in rat thoracic aorta. It is filed as functional, organism-based. The method in brief:
(§1)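 Aortic rings were held under 1.0 g resting tension and gassed with 95% O₂/5% CO₂. After 1 h equilibration, 3×10⁻⁸ M U-46619 was added; once tension stabilised, compound was added cumulatively. The concentration giving 50% relaxation of the maximal U-46619 tension was derived by regression. Values are mean ± SEM from three dose groups of four preparations.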

Test [2] in a line: Selectivity index for the difference between the IC50 values in the aggregation and contraction assay. The class given is functional. The gist of the method:
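Index compares IC₅₀ values from U-46619-induced rabbit aorta contraction with those from rabbit platelet-rich plasma aggregation. For aggregation, citrated carotid blood from male New Zealand rabbits (2.0–2.5 kg) gave PRP. PRP was pre-warmed 2 min at 37 °C, given compound for 2 min, then U-46619, with turbidimetric read-out. Each IC₅₀ is mean ± SEM by regression, from three dose groups of four preparations.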

Test [3] is filed under the species Oryctolagus cuniculus. Nature of the test: Compound was tested for agonist activity on rabbit PRP. It is filed as functional. The gist of the method: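 Rabbit platelet-rich plasma was exposed to compound alone at 10⁻⁴ M to test for partial agonism. Response is expressed relative to the response to 0.1 μM U-46619, which is set at 100.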
For test [4], the species on record is Oryctolagus cuniculus. Nature of the test: Compound was tested for agonist activity on rabbit aorta. It is filed as functional. The method in brief:
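Rabbit aortic strips were exposed to compound alone at 10⁻⁵ M to test for partial agonism. Tension is expressed relative to the response to 40 mM KCl, which is set at 100.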

Test [5] concerns Thromboxane A2 receptor (Oryctolagus cuniculus). The test is described as follows: Selectivity index for the TXA2 t-receptor was the difference between the IC50 values in the aggregation and contraction assay.
The species named for test [6] is Homo sapiens. Nature of the test: Effect on TXB2 formation of human platelets. It is filed as functional, organism-based. The method in brief: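 Washed human platelets were sonicated in 50 mM phosphate buffer (pH 7.4) with 1 mM EDTA. They were preincubated with compound and 1 mM GSH for 5 min at 37 °C, then given [1-¹⁴C]arachidonic acid for 5 min. Eicosanoids were extracted and separated by TLC, and TXB₂ radioactivity was counted. IC₅₀ was derived by regression.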

Test [7] is filed under the species Rattus norvegicus. Nature of the test: Compound was tested for the inhibition U-46619 (3 x10 E -8 M) induced contraction against in rat thoracic aorta. The class given is functional, organism-based. The gist of the method: as §1
The species entered for test [8] is Oryctolagus cuniculus. Nature of the test: Displacement of specific binding of [3H]SQ-29,548 to rabbit gel-filtered platelets. It is filed as functional.
Where [9] appears, read: Rattus norvegicus, Thoracic aorta.

Structures are written as SMILES. Some results are limits rather than exact numbers.

In turn, `CC(C)c1ccc2c(CCCCNS(=O)(=O)c3ccc(F)cc3)cc(C(=O)O)c-2cc1` registered an IC50 in test [1] (setting [9]) of 1.1 µM.
As to `CC(C)c1ccc2c(CC/C=C/CCNS(=O)(=O)c3ccccc3)cc(C(=O)O)c-2cc1` (stereo in doubt; 40), half-maximal inhibition in test [1] (IC50) was put at 0.46 µM.
On to `CC(C)c1ccc2c(CCCCNS(=O)(=O)c3ccccc3)cc(C(=O)O)c-2cc1`, for which it took 0.07 µM to reach half-maximal inhibition in test [1] (setting [9]) (IC50). For the same compound, the Selectivity index in test [2] was over 63.
As to `CCCCc1cc(S(=O)(=O)NCCc2ccc(OCC(=O)O)cc2)c2cccccc1-2`, in test [1] (setting [9]), it took 55 µM to reach half-maximal inhibition (IC50).
In turn, `CC(C)c1ccc2c(C(=O)O)cc(-c3cccc(CCNS(=O)(=O)c4ccccc4)c3)c-2cc1` showed an IC50 in test [1] (setting [9]) of 0.14 µM.
Compound `CC(C)c1ccc2c(CC/C=C/CCNS(=O)(=O)c3ccccc3)cc(C(=O)O)c-2cc1` (stereo in doubt; 39) had an IC50 in test [1] of 0.052 µM. That is a double-digit nanomolar value.
For `CC(C)c1ccc2c(CCCCNS(=O)(=O)c3ccccc3)cc(S(=O)(=O)[O-])c-2cc1.[Na+]`, the Agonist activity in test [3] and in test [4] was 0 in each case. This compound also returned an IC50 in test [1] (setting [9]) of 0.017 µM. The compound also yielded a Selectivity index in test [5] of over 91.
With `CC(C)c1cccc2c(CCCCCNS(=O)(=O)c3ccccc3)cc(C(=O)O)c-2c1`, in test [1] (setting [9]), the midpoint of inhibition, the IC50, lay at 2.6 µM.
Turning to `Cc1cc(S(=O)(=O)NCCc2ccc(OCC(=O)O)cc2)c2ccc(C(C)C)ccc1-2`, in test [1] (setting [9]), the IC50 was 84 µM. Compared with the last compound, the IC50 is about 32-fold higher.
On to `COc1ccc(S(=O)(=O)NCCCCc2cc(C(=O)O)c3ccc(C(C)C)ccc2-3)cc1`, for which the Agonist activity in test [3] and in test [4] was 0 each time. In test [1] (setting [9]), this compound gave an IC50 of 0.16 µM. Moreover, in test [5], the Selectivity index was over 233.
With `CCCCc1cc(S(=O)(=O)NCCc2ccc(OCC(=O)O)cc2)c2ccc(C(C)C)ccc1-2`, in test [1] (setting [9]), the IC50 is 19 µM.
Compound `CC(C)c1ccc2c(CCCCNS(=O)(=O)c3ccccc3)cc(CC(=O)O)c-2cc1` returned an IC50 in test [1] (setting [9]) of 0.3 µM.
With `COc1ccc(S(=O)(=O)NCCCCc2cc(S(=O)(=O)[O-])c3ccc(C(C)C)ccc2-3)cc1.[Na+]`, the IC50 in test [6] was over 100 µM; in test [7], 0.0032 µM. Further, the Agonist activity in test [3] and in test [4] was 0 each time. In test [5], this compound had a Selectivity index of 660.
In test [1] (setting [9]), `CC(C)c1ccc2c(C(C)C)cc(S(=O)(=O)NCCc3ccc(OCC(=O)O)cc3)c-2cc1` gave an IC50 of 25 µM.
On the same count and under the same terms, under `CC(C)c1cccc2c(CCCNS(=O)(=O)c3ccccc3)cc(C(=O)O)c-2c1` stands 7.4 µM.
As to `O=C(O)COc1ccc(CCNS(=O)(=O)c2ccccc2)cc1` [SULOTROBAN], in test [1] (setting [9]), half-maximal inhibition (IC50) required 1.5 µM. The compound also displayed a Selectivity index in test [2] of 5.
Compound `CCc1cc(S(=O)(=O)NCCc2ccc(OCC(=O)O)cc2)c2cc(C(C)C)ccc(OC)c1-2` came in with an IC50 in test [1] (setting [9]) of 120 µM.
For the compound `O=C(O)c1cc(CCCCCNS(=O)(=O)c2ccccc2)c2cccccc1-2`, in test [1] (setting [9]), the IC50 amounted to 0.84 µM.
`CCc1cc(S(=O)(=O)NCCc2ccc(OCC(=O)O)cc2)c2ccccc(OC)c1-2` showed an IC50 in test [1] (setting [9]) of 110 µM.
Take `CC(C)c1cccc2c(CCCCNS(=O)(=O)c3ccccc3)cc(C(=O)O)c-2c1`: inhibition in test [1] (setting [9]) was half-maximal at 3.1 µM (IC50). Against the preceding compound, the IC50 is about 35-fold lower.
On to `CC(C)c1cccc2c(CCCCCCCNS(=O)(=O)c3ccccc3)cc(C(=O)O)c-2c1`, for which, in test [1] (setting [9]), 0.93 µM corresponded to half-maximal inhibition (IC50).
`CC(C)c1cc(S(=O)(=O)NCCc2ccc(OCC(=O)O)cc2)c2cccccc1-2` returned an IC50 in test [1] (setting [9]) of 160 µM.
`CC(C)c1ccc2c(CCCCCNS(=O)(=O)c3ccccc3)cc(C(=O)O)c-2cc1`: it took 0.12 µM to reach half-maximal inhibition in test [1] (setting [9]) (IC50).
Take `O=C(O)c1cc(CCCCCCNS(=O)(=O)c2ccccc2)c2cccccc1-2`: in test [1] (setting [9]), half-maximal inhibition (IC50) required 0.14 µM.
In test [1] (setting [9]), `O=C(O)c1cc(CCCNS(=O)(=O)c2ccccc2)c2cccccc1-2` gave an IC50 of 4.8 µM.
`CC(C)c1ccc2c(/C=C/C(=O)O)cc(CCCCNS(=O)(=O)c3ccccc3)c-2cc1` returned an IC50 in test [1] (setting [9]) of 21 µM. This IC50 lies about 4.4-fold higher than the previous one.
On the same count and under the same terms, the value for `CCCc1cc(S(=O)(=O)NCCc2ccc(OCC(=O)O)cc2)c2cc(C(C)C)cccc1-2` was 45 µM.
As to `Cc1cc(S(=O)(=O)NCCc2ccc(OCC(=O)O)cc2)c2cc(C(C)C)cccc1-2`, half-maximal inhibition in test [1] (setting [9]) (IC50) was put at 120 µM. Against the preceding compound, the IC50 is about 2.7-fold higher.
As for `CCc1cc(S(=O)(=O)NCCc2ccc(OCC(=O)O)cc2)c2cccccc1-2`, the IC50 in test [1] (setting [9]) turned out to be 56 µM.
With `CCCCc1cc(S(=O)(=O)NCCc2ccc(OCC(=O)O)cc2)c2cc(C(C)C)cccc1-2`, the IC50 in test [1] (setting [9]) stood at 32 µM.
Regarding `CC(C)c1ccc2c(CCCCNS(=O)(=O)c3ccc(Cl)cc3)cc(S(=O)(=O)[O-])c-2cc1.[Na+]`, the IC50 was over 100 µM in test [6], 0.014 µM in test [8] and 0.0009 µM in test [1] (setting [9]). In addition, the Agonist activity in test [3] and in test [4] was 0 throughout. Further, the Selectivity index in test [5] was 378.
Take `CC(C)c1ccc2c(CCCCNS(=O)(=O)c3ccc(Cl)cc3)cc(C(=O)O)c-2cc1`: in test [1] (setting [9]), the IC50 came out at 0.0053 µM. Also, the Selectivity index in test [2] was over 667.
As for `CCCc1cc(S(=O)(=O)NCCc2ccc(OCC(=O)O)cc2)c2ccc(C(C)C)ccc1-2`, in test [1] (setting [9]), it took 50 µM to reach half-maximal inhibition (IC50).
Still for that read-out and setting: under `CCc1cc(S(=O)(=O)NCCc2ccc(OCC(=O)O)cc2)c2ccc(C(C)C)ccc1-2` stands 65 µM; under `Cc1cc(S(=O)(=O)NCCc2ccc(OCC(=O)O)cc2)c2cccccc1-2`, 190 µM; under `O=C(O)c1cc(CCCCCCCCNS(=O)(=O)c2ccccc2)c2cccccc1-2`, 0.038 µM.
For `O=C(O)c1cc(CCNS(=O)(=O)c2ccccc2)c2cccccc1-2`, in test [1] (setting [9]), inhibition was half-maximal at 21 µM (IC50).
In turn, `CC(C)c1ccc2c(CCCCNS(=O)(=O)c3cccc(C(F)(F)F)c3)cc(C(=O)O)c-2cc1` displayed an IC50 in test [1] (setting [9]) of 1.6 µM. This IC50 lies about 13-fold lower than the previous one.
For `CC(C)c1ccc2c(CCCNS(=O)(=O)c3ccccc3)cc(C(=O)O)c-2cc1`, the IC50 in test [1] (setting [9]) came to 4.8 µM.
In test [1] (setting [9]), `COc1ccccc2c(S(=O)(=O)NCCc3ccc(OCC(=O)O)cc3)cc(C)c1-2` yielded an IC50 of 190 µM. Compared with the last compound, the IC50 is about 40-fold higher.
Take `CCc1cc(S(=O)(=O)NCCc2ccc(OCC(=O)O)cc2)c2cc(C(C)C)cccc1-2`: the IC50 in test [1] (setting [9]) came to 56 µM. This IC50 is about 3.4-fold lower than that of the compound before.
As for `CCCc1cc(S(=O)(=O)NCCc2ccc(OCC(=O)O)cc2)c2cccccc1-2`, the IC50 in test [1] (setting [9]) was determined as 77 µM.
`O=C(O)c1cc(CCCCCCCNS(=O)(=O)c2ccccc2)c2cccccc1-2` showed an IC50 in test [1] (setting [9]) of 0.018 µM.
As to `CC(C)c1cccc2c(CCNS(=O)(=O)c3ccccc3)cc(C(=O)O)c-2c1`, inhibition in test [1] (setting [9]) was half-maximal at 15 µM (IC50).
Regarding `CC(C)c1cccc2c(CCCCCCNS(=O)(=O)c3ccccc3)cc(C(=O)O)c-2c1`, the IC50 in test [1] (setting [9]) is 0.92 µM. This IC50 lies about 16-fold lower than the previous one.
`CC(C)c1ccc2c(CCNS(=O)(=O)c3ccccc3)cc(C(=O)O)c-2cc1` yielded an IC50 in test [1] (setting [9]) of 60 µM.
For `O=C(O)c1cc(CCCCNS(=O)(=O)c2ccccc2)c2cccccc1-2`, the IC50 in test [1] (setting [9]) turned out to be 0.57 µM.
For the compound `CC(C)c1ccc2c(CCCCCCCNS(=O)(=O)c3ccccc3)cc(C(=O)O)c-2cc1`, in test [1] (setting [9]), it took 0.12 µM to reach half-maximal inhibition (IC50).
